Assay results published in ChEMBL document CHEMBL5724801, “EUbOPEN Chemogenomics Library - Multiplex” (2024).
“And” between values parts separate entries of the source, which are not always exact repeats. Equal entries are not always repeated.

Test system: HEK-293T
Experiment: Multiplex assay against HEK293T
Type: toxicity, cell-based
Conditions: human
Procedure, shortened: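 On a CQ1 microscope at 37°C and 5% CO2, live cells were imaged after compound addition. They had been stained at seeding with Hoechst33342, BioTracker Green Microtubule Cytoskeleton Dye, MitoTracker Red and Annexin V Alexa Fluor 680. CellPathfinder machine-learning gating assigned cells to Hoechst high-intensity objects or normal cells, normal cells to healthy, pyknosed or fragmented nuclei, and pyknosed cells to mitotic or apoptotic. Tubulin, mitochondrial-mass and membrane-permeability phenotypes are per cents of healthy-nucleus cells.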

[1] = 12 h, 1 µM, compound concentration 1 uM
[2] = 12 h, 10 µM, compound concentration 10 uM
[3] = 24 h, 1 µM, compound concentration 1 uM
[4] = 24 h, 10 µM, compound concentration 10 uM
[5] = 48 h, 1 µM, compound concentration 1 uM
[6] = 48 h, 10 µM, compound concentration 10 uM

`CC(C)[C@H](C(=O)Nc1ccc(C(=O)NO)cc1)c1ccccc1` [AR-42] was tested, and the “Population Apoptotic (%)” value [1] was 11.9% and 3.88%, the “Population Fragmented Nuclei (%)” value [1] was 1.31% and 2.38% and the “Population Healthy Nuclei (%)” value [1] was 54.83% and 20.83%. For the same compound, the “Population Hoechst High Intensity Objects (%)” value [1] was 0% and 0.59%, the “Population Membrane Permeable-Phenotype (%)” value [1] was 0.95% and 0% and the “Population Mitochondria Different-Phenotype (%)” value [1] was 22.38% and 11.43%. For the same compound, the “Population Mitotic Cells (%)” value [1] was 88.1% and 96.12%, the “Population Normal (%)” value [1] was 100% and 99.41% and the “Population Pyknosed Nuclei (%)” value [1] was 43.86% and 76.79%. For the same compound, the “Total Cell Count” value [1] was 383 and 169, the “Population Apoptotic (%)” value [2] was 11.02% and 12.75% and the “Population Fragmented Nuclei (%)” value [2] was 2.96% and 3.72%. For the same compound, the “Population Hoechst High Intensity Objects (%)” value [2] was 0.37% and 0%, the “Population Membrane Permeable-Phenotype (%)” value [2] was 0% and 3.12% and the “Population Mitotic Cells (%)” value [2] was 88.98% and 87.25%. The “Population Normal (%)” value [2] was 99.63% and 100%, the “Population Pyknosed Nuclei (%)” value [2] was 43.7% and 79.26% and the “Population Tubulin-Different-Phenotype (%)” value [2] was 5.56% and 9.38%. For the same compound, the “Total Cell Count” value [2] was 271 and 188, the “Population Apoptotic (%)” value [3] was 31.4% and 16.41% and the “Population Fragmented Nuclei (%)” value [3] was 3.26% and 2.2%. For the same compound, the “Population Healthy Nuclei (%)” value [3] was 63.86% and 27.47%, the “Population Hoechst High Intensity Objects (%)” value [3] was 0% and the “Population Membrane Permeable-Phenotype (%)” value [3] was 0.43% and 0%. For the same compound, the “Population Mitochondria Different-Phenotype (%)” value [3] was 22.55% and 10%, the “Population Mitotic Cells (%)” value [3] was 68.6% and 83.59% and the “Population Normal (%)” value [3] was 100%. For the same compound, the “Population Pyknosed Nuclei (%)” value [3] was 32.88% and 70.33%, the “Population Tubulin-Different-Phenotype (%)” value [3] was 18.3% and 14% and the “Total Cell Count” value [3] was 368 and 182. For the same compound, the “Population Apoptotic (%)” value [4] was 25.32% and 20.83%, the “Population Fragmented Nuclei (%)” value [4] was 1.5% and 2.78% and the “Population Healthy Nuclei (%)” value [4] was 68.8% and 30.56%. The “Population Hoechst High Intensity Objects (%)” value [4] was 0% and 0.55%, the “Population Membrane Permeable-Phenotype (%)” value [4] was 1.09% and 1.82% and the “Population Mitochondria Different-Phenotype (%)” value [4] was 14.21% and 14.55%. For the same compound, the “Population Mitotic Cells (%)” value [4] was 74.68% and 79.17%, the “Population Normal (%)” value [4] was 100% and 99.45% and the “Population Pyknosed Nuclei (%)” value [4] was 29.7% and 66.67%. The “Population Tubulin-Different-Phenotype (%)” value [4] was 2.73% and 3.64%, the “Total Cell Count” value [4] was 266 and 181 and the “Population Apoptotic (%)” value [5] was 38.66% and 18.09%. The “Population Fragmented Nuclei (%)” value [5] was 3.58% and 2.58%, the “Population Healthy Nuclei (%)” value [5] was 60.9% and 36.77% and the “Population Hoechst High Intensity Objects (%)” value [5] was 1.18% and 0%. For the same compound, the “Population Membrane Permeable-Phenotype (%)” value [5] was 0.49% and 3.51%, the “Population Mitochondria Different-Phenotype (%)” value [5] was 58.33% and 29.82% and the “Population Mitotic Cells (%)” value [5] was 61.34% and 81.91%. The “Population Normal (%)” value [5] was 98.82% and 100%, the “Population Pyknosed Nuclei (%)” value [5] was 35.52% and 60.65% and the “Population Tubulin-Different-Phenotype (%)” value [5] was 21.57% and 47.37%. The “Total Cell Count” value [5] was 339 and 155, the “Population Apoptotic (%)” value [6] was 22.22% and 36.27% and the “Population Fragmented Nuclei (%)” value [6] was 2.93% and 2.55%. For the same compound, the “Population Healthy Nuclei (%)” value [6] was 66.95% and 32.48%, the “Population Hoechst High Intensity Objects (%)” value [6] was 0.42% and 0% and the “Population Membrane Permeable-Phenotype (%)” value [6] was 5% and 3.92%. The “Population Mitochondria Different-Phenotype (%)” value [6] was 22.5% and 11.76%, the “Population Mitotic Cells (%)” value [6] was 77.78% and 63.73% and the “Population Normal (%)” value [6] was 99.58% and 100%. For the same compound, the “Population Pyknosed Nuclei (%)” value [6] was 30.13% and 64.97%, the “Population Tubulin-Different-Phenotype (%)” value [6] was 9.38% and 15.69% and the “Total Cell Count” value [6] was 240 and 157.
With `O=C(Nc1c[nH]nc1-c1nc2cc(CN3CCOCC3)ccc2[nH]1)NC1CC1` [AT-9283] the “Population Apoptotic (%)” value [1] was 12.17% and 7.08%, the “Population Fragmented Nuclei (%)” value [1] was 0.89% and 3.5% and the “Population Healthy Nuclei (%)” value [1] was 48% and 17.48%. For the same compound, the “Population Hoechst High Intensity Objects (%)” value [1] was 0%, the “Population Membrane Permeable-Phenotype (%)” value [1] was 0.93% and 0% and the “Population Mitotic Cells (%)” value [1] was 87.83% and 92.92%. For the same compound, the “Population Normal (%)” value [1] was 100%, the “Population Pyknosed Nuclei (%)” value [1] was 51.11% and 79.02% and the “Total Cell Count” value [1] was 225 and 143. The “Population Apoptotic (%)” value [2] was 9.66% and 13.57%, the “Population Fragmented Nuclei (%)” value [2] was 1.6% and 0.63% and the “Population Healthy Nuclei (%)” value [2] was 28% and 10.76%. For the same compound, the “Population Hoechst High Intensity Objects (%)” value [2] was 0%, the “Population Membrane Permeable-Phenotype (%)” value [2] was 0% and 11.76% and the “Population Mitotic Cells (%)” value [2] was 90.34% and 86.43%. The “Population Normal (%)” value [2] was 100%, the “Population Pyknosed Nuclei (%)” value [2] was 70.4% and 88.61% and the “Population Tubulin-Different-Phenotype (%)” value [2] was 20% and 35.29%. The “Total Cell Count” value [2] was 250 and 158, the “Population Apoptotic (%)” value [3] was 21.74% and 12.8% and the “Population Fragmented Nuclei (%)” value [3] was 4.26% and 2.61%. The “Population Hoechst High Intensity Objects (%)” value [3] was 0.35% and 0%, the “Population Membrane Permeable-Phenotype (%)” value [3] was 0% and 4.17% and the “Population Mitochondria Different-Phenotype (%)” value [3] was 18.06% and 0%. For the same compound, the “Population Mitotic Cells (%)” value [3] was 78.26% and 87.2%, the “Population Normal (%)” value [3] was 99.65% and 100% and the “Population Pyknosed Nuclei (%)” value [3] was 40.78% and 81.7%. For the same compound, the “Population Tubulin-Different-Phenotype (%)” value [3] was 17.42% and 16.67%, the “Total Cell Count” value [3] was 283 and 153 and the “Population Apoptotic (%)” value [4] was 24.17% and 28.99%. For the same compound, the “Population Fragmented Nuclei (%)” value [4] was 0.37% and 0.67%, the “Population Hoechst High Intensity Objects (%)” value [4] was 0.37% and 0% and the “Population Membrane Permeable-Phenotype (%)” value [4] was 1.79% and 0%. The “Population Mitotic Cells (%)” value [4] was 75.83% and 71.01%, the “Population Normal (%)” value [4] was 99.63% and 100% and the “Population Pyknosed Nuclei (%)” value [4] was 78.73% and 92.62%. For the same compound, the “Population Tubulin-Different-Phenotype (%)” value [4] was 33.93% and 40%, the “Total Cell Count” value [4] was 269 and 149 and the “Population Apoptotic (%)” value [5] was 44.44% and 22.06%. For the same compound, the “Population Fragmented Nuclei (%)” value [5] was 2.23% and 0%, the “Population Healthy Nuclei (%)” value [5] was 80.17% and 46.03% and the “Population Hoechst High Intensity Objects (%)” value [5] was 0% and 0.79%. For the same compound, the “Population Membrane Permeable-Phenotype (%)” value [5] was 3.83% and 1.72%, the “Population Mitochondria Different-Phenotype (%)” value [5] was 49.13% and 22.41% and the “Population Mitotic Cells (%)” value [5] was 55.56% and 77.94%. The “Population Normal (%)” value [5] was 100% and 99.21%, the “Total Cell Count” value [5] was 358 and 127 and the “Population Apoptotic (%)” value [6] was 52.36% and 56.2%. For the same compound, the “Population Fragmented Nuclei (%)” value [6] was 1.67% and 2.67%, the “Population Hoechst High Intensity Objects (%)” value [6] was 0.83% and 0% and the “Population Membrane Permeable-Phenotype (%)” value [6] was 0%. For the same compound, the “Population Mitochondria Different-Phenotype (%)” value [6] was 88.89% and 55.56%, the “Population Mitotic Cells (%)” value [6] was 47.64% and 43.8% and the “Population Normal (%)” value [6] was 99.17% and 100%. The “Population Pyknosed Nuclei (%)” value [6] was 79.58% and 91.33%, the “Population Tubulin-Different-Phenotype (%)” value [6] was 24.44% and 55.56% and the “Total Cell Count” value [6] was 242 and 150.
